For eleven compounds, ED50 and inhibition in vivo results are on record in ChEMBL document CHEMBL1124595, “Synthesis and biological activity of 3-substituted imidazo[1,2-a]pyridines as antiulcer agents” (1989).

What all share (type): functional
Assay [1] deals with Rattus norvegicus. In words: Antisecretory activity in gastric fistula rat when administered perorally. Particulars: Stomach, po. The procedure, abridged: (§1)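 Chronic gastric fistula rats dosed orally. Activity was taken as percent inhibition of gastric acid secretion. The dose giving 50% inhibition (ED50) was calculated by probit analysis.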
The subject of assay [2] is Rattus norvegicus. Put plainly: Cytoprotective activity in rat when administered 30 mg/kg perorally (Ethyl alcohol as necrotic agent). As to conditions: route oral. The gist of the method: (§2)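 Food was withheld for 24 h and water for 1½–18 h. Rats were dosed orally (3–12 mL vehicle/kg) 60 min before 100% ethanol, 3.0 mL/kg by gavage. They were killed 60 min after insult, and the stomach was opened along the lesser curvature and photographed. Lesion area score ÷4 gave mm²; group mean was compared with controls as % inhibition. Five animals per dose, standard error.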

Assay [3] relates to Rattus norvegicus. In words: Cytoprotective activity in rats when administered 30 mg/kg perorally (Hydrochloric acid as necrotic agent). As to conditions: route oral. The procedure, abridged:
(§3)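 Food was withheld for 24 h and water for 1½–18 h. Rats were dosed orally (3–12 mL vehicle/kg) 60 min before 0.75 N HCl, 3.0 mL/kg by gavage. They were killed 60 min after insult, and the stomach was opened along the greater curvature and photographed. Lesion area score ÷4 gave mm²; group mean was compared with controls as % inhibition. Five animals per dose, standard error.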

The subject of assay [4] is Rattus norvegicus. In words: Cytoprotective activity in rat when administered 50 mg/kg perorally (Ethyl alcohol as necrotic agent). Particulars: route oral. The gist of the method: as §2
Assay [5] deals with Rattus norvegicus. In words: Cytoprotective activity in rats when administered 50 mg/kg perorally (Hydrochloric acid as necrotic agent). Particulars: route oral. The gist of the method: as §3
Assay [6] deals with Rattus norvegicus. Put plainly: Cytoprotective activity in rats when administered 100 mg/kg perorally (Hydrochloric acid as necrotic agent). Particulars: route oral. The gist of the method: as §3
Assay [7] concerns Rattus norvegicus. In words: Antisecretory activity in gastric fistula rat when administered per orally. Particulars: Stomach, po. The procedure, abridged:
as §1

For assay [8], the system named is Rattus norvegicus. Put plainly: Cytoprotective activity in rats when administered 50 mg/kg perorally per orally (Hydrochloric acid as necrotic agent). Particulars: route oral. The procedure, abridged:
as §3

The subject of assay [9] is Rattus norvegicus. In words: Cytoprotective activity in rats when administered 0.10 mg/kg perorally per orally (Hydrochloric acid as necrotic agent). Particulars: route oral. The gist of the method: as §3
For assay [10], the system named is Rattus norvegicus. In words: Cytoprotective activity in rat when administered 0.25 mg/kg perorally (Ethyl alcohol as necrotic agent). As to conditions: route oral. The gist of the method:
as §2

With `Cc1nc2c(OCc3ccccc3)cccn2c1C(C)SCCNc1nsnc1N` (configuration not stated), the ED50 with Rattus norvegicus [1] was > 25 mg/kg. Also, the inhibition in vivo at 30 mg/kg was 84% in the assay with Rattus norvegicus [2] and 62% in the assay with Rattus norvegicus [3].
`Cc1nc2c(OCc3ccccc3)cccn2c1C(C)SCCNc1n[s+]([O-])nc1N` (configuration not stated): the inhibition in vivo at 50 mg/kg with Rattus norvegicus [4] and with Rattus norvegicus [5] was 57% in each case. The ED50 in the assay on Rattus norvegicus [1] is > 25 mg/kg.
As for `C/N=C(/NC#N)NCCSCc1c(C)nc2ccccn12`, in the assay on Rattus norvegicus [1], the ED50 was > 25 mg/kg. The same compound showed an inhibition in vivo at 30 mg/kg in the assay on Rattus norvegicus [2] of 97%. The inhibition in vivo at 50 mg/kg in the assay with Rattus norvegicus [5] turned out to be 60%.
As for `Cc1nc2c(OCc3ccccc3)cccn2c1CC#N`, in the assay with Rattus norvegicus [6], at 100 mg/kg the inhibition in vivo was 68%. Moreover, in the assay on Rattus norvegicus [1], the ED50 turned out to be 0.9 mg/kg. The same compound returned an inhibition in vivo at 30 mg/kg in the assay on Rattus norvegicus [2] of 90%.
For `Cc1nc2ccccn2c1C(C)SCCNc1nsnc1N` (configuration not stated), the inhibition in vivo at 50 mg/kg in the assay with Rattus norvegicus [4] was 54%; with Rattus norvegicus [5], 51%. The ED50 in the assay on Rattus norvegicus [1] is > 25 mg/kg.
With `Cc1nc2ccccn2c1C(C)SCC/N=c1/c(O)c(O)c1=N` (configuration not stated), the ED50 in the assay on Rattus norvegicus [7] is > 25 mg/kg. For the same compound, the inhibition in vivo at 50 mg/kg in the assay with Rattus norvegicus [8] came to 27%; with Rattus norvegicus [4], 7%.
Regarding `Cc1nc2ccccn2c1CSCCNc1nsnc1N`, the inhibition in vivo at 50 mg/kg turned out to be 70% in the assay with Rattus norvegicus [4] and 24% in the assay on Rattus norvegicus [5]. Further, the ED50 in the assay on Rattus norvegicus [1] is > 25 mg/kg.
As to `Cc1nc2ccccn2c1CSCC/N=c1/c(O)c(O)c1=N`, the ED50 in the assay with Rattus norvegicus [7] is > 25 mg/kg. In addition, the inhibition in vivo at 50 mg/kg in the assay with Rattus norvegicus [8] stood at 34%; in the assay on Rattus norvegicus [4], 0%.
With `Cc1nc2ccccn2c1CSCCNc1n[s+]([O-])nc1N` (configuration not stated), in the assay with Rattus norvegicus [4], testing at 50 mg/kg gave an inhibition in vivo of 2%. Also, the ED50 with Rattus norvegicus [1] was > 25 mg/kg.
Consider `Cc1nc2ccccn2c1C(C)SCCNc1n[s+]([O-])nc1N` (configuration not stated), for which the inhibition in vivo at 50 mg/kg in the assay on Rattus norvegicus [4] came to 47%; in the assay with Rattus norvegicus [5], 36%. Besides, the median effective dose (ED50) in the assay with Rattus norvegicus [1] is > 25 mg/kg.
As to `CCCCC[C@H](O)/C=C/[C@H]1[C@H](O)CC(=O)[C@@H]1C/C=C\CCCC(=O)O` [DINOPROSTONE], the ED50 with Rattus norvegicus [7] is 0.83 mg/kg. For the same compound, the inhibition in vivo at 0.1 mg/kg in the assay on Rattus norvegicus [9] was 70%. In the assay on Rattus norvegicus [10], this compound returned an inhibition in vivo at 0.25 mg/kg of 89%.
